Molecular target: T1, Cytochrome P450 3A4 (Homo sapiens, UniProt P08684)
T1 sequence (P08684 whole entry): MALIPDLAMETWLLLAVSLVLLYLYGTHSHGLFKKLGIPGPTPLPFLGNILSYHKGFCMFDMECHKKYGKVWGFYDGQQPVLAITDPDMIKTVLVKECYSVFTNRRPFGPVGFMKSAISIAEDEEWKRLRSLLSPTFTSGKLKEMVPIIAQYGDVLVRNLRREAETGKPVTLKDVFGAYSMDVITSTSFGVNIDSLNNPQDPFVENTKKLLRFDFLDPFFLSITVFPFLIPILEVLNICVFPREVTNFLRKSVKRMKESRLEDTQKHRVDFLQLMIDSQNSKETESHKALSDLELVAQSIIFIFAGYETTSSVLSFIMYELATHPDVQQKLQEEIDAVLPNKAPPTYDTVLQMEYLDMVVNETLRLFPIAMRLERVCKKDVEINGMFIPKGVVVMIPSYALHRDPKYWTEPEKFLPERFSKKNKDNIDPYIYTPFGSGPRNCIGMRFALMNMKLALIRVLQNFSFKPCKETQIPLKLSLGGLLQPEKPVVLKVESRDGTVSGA
Assay: Inhibition of CYP3A4 in human liver microsomes assessed as reduction in midazolam 1'-hydroxylation
Type: ADME
Details: not given; call rule not given here
With CCOC(=O)N1CCN(C(=O)[C@H](CCC(=O)O)NC(=O)c2cc(-c3ccccc3)nc(-c3ccccc3)n2)CC1 the “inhibition (INH)” value was “Not Active”.
In the case of CCOC(=O)N1CCN(C(=O)[C@H](CCC(=O)O)NC(=O)c2cc(NCCC(=O)O)nc(-c3ccccc3)n2)CC1, the “inhibition (INH)” value is reported as “Not Active”.
For CCOC(=O)N1CCN(C(=O)[C@H](CCC(=O)O)NC(=O)c2cc(Nc3ccccc3)nc(-c3ccccc3)n2)CC1, the “inhibition (INH)” value was “Not Active”.
In the case of CCOC(=O)N1CCN(C(=O)[C@H](CCC(=O)O)NC(=O)c2cc(NCc3ccccc3)nc(-c3ccccc3)n2)CC1, the “inhibition (INH)” value is reported as “Not Active”.

Molecular target: P2Y purinoceptor 12 (Homo sapiens, UniProt Q9H244)
Sequence (Q9H244 whole entry): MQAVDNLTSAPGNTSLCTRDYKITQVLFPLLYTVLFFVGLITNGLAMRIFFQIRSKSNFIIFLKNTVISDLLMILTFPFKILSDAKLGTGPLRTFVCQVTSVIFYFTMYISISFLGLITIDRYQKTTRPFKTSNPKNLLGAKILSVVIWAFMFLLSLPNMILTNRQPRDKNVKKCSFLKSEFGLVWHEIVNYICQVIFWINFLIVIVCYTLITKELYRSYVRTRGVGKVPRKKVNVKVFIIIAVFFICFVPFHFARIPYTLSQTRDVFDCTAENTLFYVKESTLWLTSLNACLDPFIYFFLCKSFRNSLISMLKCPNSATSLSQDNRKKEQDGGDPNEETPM
Assay: Displacement of [3H]-2-methyl-thio-adenosine 5'-diphosphate from human recombinant P2Y12 expressed in CHO cell membranes by scintillation counting method
Details: not given
Procedure, shortened: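 CHO cells expressing recombinant P2Y₁₂ receptors, incubated with tritium-labeled 2-methyl-thio-adenosine 5'-diphosphate plus test compound; IC₅₀ from displacement curves, each point in triplicate; reference compound run with every compound set, and set re-analyzed if its IC₅₀ fell outside pre-set 95% confidence interval.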
Compound CCOC(=O)N1CCN(C(=O)[C@H](CCC(=O)O)NC(=O)c2cc(-c3ccccc3)nc(-c3ccccc3)n2)CC1 has an IC50 of 64 nM.
With CCOC(=O)N1CCN(C(=O)[C@H](CCC(=O)O)NC(=O)c2cc(NCCC(=O)O)nc(-c3ccccc3)n2)CC1 the IC50 was 198 nM.
Compound CCOC(=O)N1CCN(C(=O)[C@H](CCC(=O)O)NC(=O)c2cc(Nc3ccccc3)nc(-c3ccccc3)n2)CC1 has an IC50 of 177 nM.
For CCOC(=O)N1CCN(C(=O)[C@H](CCC(=O)O)NC(=O)c2cc(NCc3ccccc3)nc(-c3ccccc3)n2)CC1, the IC50 was 122 nM.

Molecular target: T1, Cytochrome P450 3A4
Assay: Inhibition of CYP3A4 in human liver microsomes assessed as reduction in testosterone 6beta-hydroxylation
Type: ADME
Details: not given
For CCOC(=O)N1CCN(C(=O)[C@H](CCC(=O)O)NC(=O)c2cc(-c3ccccc3)nc(-c3ccccc3)n2)CC1, the “inhibition (INH)” value was “Not Active”.
With CCOC(=O)N1CCN(C(=O)[C@H](CCC(=O)O)NC(=O)c2cc(NCCC(=O)O)nc(-c3ccccc3)n2)CC1 the “inhibition (INH)” value was “Not Active”.
For CCOC(=O)N1CCN(C(=O)[C@H](CCC(=O)O)NC(=O)c2cc(Nc3ccccc3)nc(-c3ccccc3)n2)CC1, the “inhibition (INH)” value was “Not Active”.
In the case of CCOC(=O)N1CCN(C(=O)[C@H](CCC(=O)O)NC(=O)c2cc(NCc3ccccc3)nc(-c3ccccc3)n2)CC1, the “inhibition (INH)” value is reported as “Not Active”.

Test system: not listed separately
Assay: Solubility in basic pH
Type: physicochemical
Details: not given
With CCOC(=O)N1CCN(C(=O)[C@H](CCC(=O)O)NC(=O)c2cc(-c3ccccc3)nc(-c3ccccc3)n2)CC1 the solubility was “soluble”.
In the case of CCOC(=O)N1CCN(C(=O)[C@H](CCC(=O)O)NC(=O)c2cc(NCCC(=O)O)nc(-c3ccccc3)n2)CC1, the solubility is reported as “soluble”.
In the case of CCOC(=O)N1CCN(C(=O)[C@H](CCC(=O)O)NC(=O)c2cc(Nc3ccccc3)nc(-c3ccccc3)n2)CC1, the solubility is reported as “soluble”.
With CCOC(=O)N1CCN(C(=O)[C@H](CCC(=O)O)NC(=O)c2cc(NCc3ccccc3)nc(-c3ccccc3)n2)CC1 the solubility was “soluble”.

Test system: Liver microsome
Assay: Metabolic stability assay in rat liver microsomes assessed as parent drug disappearance at 1 uM after 20 mins by HPLC and mass spectrometry method
Type: ADME
Details: not given
In the case of CCOC(=O)N1CCN(C(=O)[C@H](CCC(=O)O)NC(=O)c2cc(-c3ccccc3)nc(-c3ccccc3)n2)CC1, the Stability is reported as “Stable”.
With CCOC(=O)N1CCN(C(=O)[C@H](CCC(=O)O)NC(=O)c2cc(NCCC(=O)O)nc(-c3ccccc3)n2)CC1 the Stability was “Stable”.
In the case of CCOC(=O)N1CCN(C(=O)[C@H](CCC(=O)O)NC(=O)c2cc(Nc3ccccc3)nc(-c3ccccc3)n2)CC1, the Stability is reported as “Stable”.
In the case of CCOC(=O)N1CCN(C(=O)[C@H](CCC(=O)O)NC(=O)c2cc(NCc3ccccc3)nc(-c3ccccc3)n2)CC1, the Stability is reported as “Stable”.

Test system: Liver microsome
Assay: Metabolic stability assay in human liver microsomes assessed as parent drug disappearance at 1 uM after 20 mins by HPLC and mass spectrometry method
Type: ADME
Details: not given
For CCOC(=O)N1CCN(C(=O)[C@H](CCC(=O)O)NC(=O)c2cc(-c3ccccc3)nc(-c3ccccc3)n2)CC1, the Stability was “Stable”.
For CCOC(=O)N1CCN(C(=O)[C@H](CCC(=O)O)NC(=O)c2cc(NCCC(=O)O)nc(-c3ccccc3)n2)CC1, the Stability was “Stable”.
With CCOC(=O)N1CCN(C(=O)[C@H](CCC(=O)O)NC(=O)c2cc(Nc3ccccc3)nc(-c3ccccc3)n2)CC1 the Stability was “Stable”.
For CCOC(=O)N1CCN(C(=O)[C@H](CCC(=O)O)NC(=O)c2cc(NCc3ccccc3)nc(-c3ccccc3)n2)CC1, the Stability was “Stable”.

Test system: not listed separately
Assay: Solubility in neutral pH
Type: physicochemical
Details: not given
For CCOC(=O)N1CCN(C(=O)[C@H](CCC(=O)O)NC(=O)c2cc(-c3ccccc3)nc(-c3ccccc3)n2)CC1, the solubility was “soluble”.
In the case of CCOC(=O)N1CCN(C(=O)[C@H](CCC(=O)O)NC(=O)c2cc(NCCC(=O)O)nc(-c3ccccc3)n2)CC1, the solubility is reported as “soluble”.
For CCOC(=O)N1CCN(C(=O)[C@H](CCC(=O)O)NC(=O)c2cc(Nc3ccccc3)nc(-c3ccccc3)n2)CC1, the solubility was “soluble”.
For CCOC(=O)N1CCN(C(=O)[C@H](CCC(=O)O)NC(=O)c2cc(NCc3ccccc3)nc(-c3ccccc3)n2)CC1, the solubility was “soluble”.

Test system: Platelet
Assay: Inhibition of ADP-induced platelet aggregation in human platelet rich plasma assessed as remaining activity at 500 nM by in-vitro light transmission aggregometry assay
Type: functional
Details: not given
Procedure, shortened: (§1)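 Light transmission aggregometry in human platelet-rich plasma; compound incubated, aggregation triggered with 3 µM ADP; remaining activity (RA) recorded at a single compound level (1000, 500 or 100 nM).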
Compound CCOC(=O)N1CCN(C(=O)[C@H](CCC(=O)O)NC(=O)c2cc(-c3ccccc3)nc(-c3ccccc3)n2)CC1 has an Activity greater than 60%.
Work on CCOC(=O)N1CCN(C(=O)[C@H](CCC(=O)O)NC(=O)c2cc(NCCC(=O)O)nc(-c3ccccc3)n2)CC1 yielded an Activity greater than 60%.
In the case of CCOC(=O)N1CCN(C(=O)[C@H](CCC(=O)O)NC(=O)c2cc(Nc3ccccc3)nc(-c3ccccc3)n2)CC1, the Activity is reported as greater than 60%.
In the case of CCOC(=O)N1CCN(C(=O)[C@H](CCC(=O)O)NC(=O)c2cc(NCc3ccccc3)nc(-c3ccccc3)n2)CC1, the Activity is reported as greater than 60%.

Molecular target: Cytochrome P450 2C9 (Homo sapiens, UniProt P11712)
Sequence (P11712 whole entry): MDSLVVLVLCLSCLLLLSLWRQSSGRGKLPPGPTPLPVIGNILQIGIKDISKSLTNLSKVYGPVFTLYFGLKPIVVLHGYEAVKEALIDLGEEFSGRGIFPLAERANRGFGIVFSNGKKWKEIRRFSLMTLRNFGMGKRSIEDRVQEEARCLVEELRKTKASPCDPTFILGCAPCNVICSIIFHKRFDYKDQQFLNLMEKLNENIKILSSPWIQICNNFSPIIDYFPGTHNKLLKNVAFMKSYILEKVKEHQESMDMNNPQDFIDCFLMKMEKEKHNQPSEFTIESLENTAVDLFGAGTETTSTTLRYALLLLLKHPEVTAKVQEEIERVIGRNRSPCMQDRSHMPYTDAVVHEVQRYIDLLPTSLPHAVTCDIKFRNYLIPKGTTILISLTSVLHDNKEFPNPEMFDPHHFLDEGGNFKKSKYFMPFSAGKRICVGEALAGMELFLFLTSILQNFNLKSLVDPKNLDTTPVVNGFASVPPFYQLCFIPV
Assay: Inhibition of CYP2C9 in human liver microsomes assessed as reduction in diclofenac 4'-hydroxylation
Type: ADME
Details: not given
For CCOC(=O)N1CCN(C(=O)[C@H](CCC(=O)O)NC(=O)c2cc(-c3ccccc3)nc(-c3ccccc3)n2)CC1, the “inhibition (INH)” value was “Not Active”.
For CCOC(=O)N1CCN(C(=O)[C@H](CCC(=O)O)NC(=O)c2cc(NCCC(=O)O)nc(-c3ccccc3)n2)CC1, the “inhibition (INH)” value was “Not Active”.
For CCOC(=O)N1CCN(C(=O)[C@H](CCC(=O)O)NC(=O)c2cc(Nc3ccccc3)nc(-c3ccccc3)n2)CC1, the “inhibition (INH)” value was “Not Active”.
With CCOC(=O)N1CCN(C(=O)[C@H](CCC(=O)O)NC(=O)c2cc(NCc3ccccc3)nc(-c3ccccc3)n2)CC1 the “inhibition (INH)” value was “Not Active”.

Molecular target: Voltage-gated inwardly rectifying potassium channel KCNH2 (Homo sapiens, UniProt Q12809)
Sequence (Q12809 whole entry): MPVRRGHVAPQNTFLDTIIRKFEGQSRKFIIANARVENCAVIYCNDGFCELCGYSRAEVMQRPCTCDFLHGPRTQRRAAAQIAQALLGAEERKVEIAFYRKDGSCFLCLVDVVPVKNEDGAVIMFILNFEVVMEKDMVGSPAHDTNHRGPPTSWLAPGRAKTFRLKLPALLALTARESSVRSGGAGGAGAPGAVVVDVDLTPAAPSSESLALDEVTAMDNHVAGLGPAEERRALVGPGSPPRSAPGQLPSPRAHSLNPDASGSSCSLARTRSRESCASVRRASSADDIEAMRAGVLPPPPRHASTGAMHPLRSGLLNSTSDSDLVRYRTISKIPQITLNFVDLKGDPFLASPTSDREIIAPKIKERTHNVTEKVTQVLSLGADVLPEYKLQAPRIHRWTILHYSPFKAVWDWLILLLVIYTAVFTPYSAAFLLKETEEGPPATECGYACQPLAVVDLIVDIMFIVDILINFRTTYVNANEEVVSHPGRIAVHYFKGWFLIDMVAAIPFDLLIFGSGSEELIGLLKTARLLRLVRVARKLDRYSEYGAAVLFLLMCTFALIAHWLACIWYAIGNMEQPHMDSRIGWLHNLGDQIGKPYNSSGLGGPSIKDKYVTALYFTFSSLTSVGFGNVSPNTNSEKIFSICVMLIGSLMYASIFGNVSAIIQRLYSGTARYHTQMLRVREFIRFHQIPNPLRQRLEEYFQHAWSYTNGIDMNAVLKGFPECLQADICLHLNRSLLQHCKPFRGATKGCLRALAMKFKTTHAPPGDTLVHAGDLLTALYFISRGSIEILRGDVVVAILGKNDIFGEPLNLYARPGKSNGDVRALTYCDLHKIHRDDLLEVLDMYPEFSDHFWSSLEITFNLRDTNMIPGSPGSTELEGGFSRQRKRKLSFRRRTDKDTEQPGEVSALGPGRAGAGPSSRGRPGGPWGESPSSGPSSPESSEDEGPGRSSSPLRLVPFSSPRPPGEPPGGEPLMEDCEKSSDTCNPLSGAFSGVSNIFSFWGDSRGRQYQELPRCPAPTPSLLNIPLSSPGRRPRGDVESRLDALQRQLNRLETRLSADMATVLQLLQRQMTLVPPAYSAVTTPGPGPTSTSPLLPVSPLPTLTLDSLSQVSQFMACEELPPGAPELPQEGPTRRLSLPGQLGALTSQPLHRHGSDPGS
Assay: Inhibition of human ERG expressed in HEK cells by patch-clamp assay
Type: cell-based
Details: hek293
In the case of CCOC(=O)N1CCN(C(=O)[C@H](CCC(=O)O)NC(=O)c2cc(-c3ccccc3)nc(-c3ccccc3)n2)CC1, the “inhibition (INH)” value is reported as “Not Active”.
In the case of CCOC(=O)N1CCN(C(=O)[C@H](CCC(=O)O)NC(=O)c2cc(NCCC(=O)O)nc(-c3ccccc3)n2)CC1, the “inhibition (INH)” value is reported as “Not Active”.
In the case of CCOC(=O)N1CCN(C(=O)[C@H](CCC(=O)O)NC(=O)c2cc(Nc3ccccc3)nc(-c3ccccc3)n2)CC1, the “inhibition (INH)” value is reported as “Not Active”.
For CCOC(=O)N1CCN(C(=O)[C@H](CCC(=O)O)NC(=O)c2cc(NCc3ccccc3)nc(-c3ccccc3)n2)CC1, the “inhibition (INH)” value was “Not Active”.

Molecular target: Cytochrome P450 2D6 (Homo sapiens, UniProt P10635)
Sequence (P10635 whole entry): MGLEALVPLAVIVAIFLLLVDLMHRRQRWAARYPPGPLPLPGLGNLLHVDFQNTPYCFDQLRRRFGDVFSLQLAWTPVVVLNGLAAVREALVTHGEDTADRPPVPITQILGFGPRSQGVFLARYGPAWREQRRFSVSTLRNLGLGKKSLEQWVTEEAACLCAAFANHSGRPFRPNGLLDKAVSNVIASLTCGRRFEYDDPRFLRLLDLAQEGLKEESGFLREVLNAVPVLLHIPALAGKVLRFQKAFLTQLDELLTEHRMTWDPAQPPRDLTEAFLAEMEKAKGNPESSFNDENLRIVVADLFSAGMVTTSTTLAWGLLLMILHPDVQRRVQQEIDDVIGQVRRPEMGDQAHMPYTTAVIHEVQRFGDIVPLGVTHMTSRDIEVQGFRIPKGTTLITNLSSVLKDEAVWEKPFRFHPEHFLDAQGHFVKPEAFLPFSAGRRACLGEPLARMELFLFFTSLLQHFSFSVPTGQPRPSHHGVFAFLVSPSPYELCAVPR
Assay: Inhibition of CYP2D6 in human liver microsomes assessed as reduction in dextromethorphan-O demethylation
Type: ADME
Details: not given
For CCOC(=O)N1CCN(C(=O)[C@H](CCC(=O)O)NC(=O)c2cc(-c3ccccc3)nc(-c3ccccc3)n2)CC1, the “inhibition (INH)” value was “Not Active”.
With CCOC(=O)N1CCN(C(=O)[C@H](CCC(=O)O)NC(=O)c2cc(NCCC(=O)O)nc(-c3ccccc3)n2)CC1 the “inhibition (INH)” value was “Not Active”.
In the case of CCOC(=O)N1CCN(C(=O)[C@H](CCC(=O)O)NC(=O)c2cc(Nc3ccccc3)nc(-c3ccccc3)n2)CC1, the “inhibition (INH)” value is reported as “Not Active”.
For CCOC(=O)N1CCN(C(=O)[C@H](CCC(=O)O)NC(=O)c2cc(NCc3ccccc3)nc(-c3ccccc3)n2)CC1, the “inhibition (INH)” value was “Not Active”.

Test system: Platelet
Assay: Inhibition of ADP-induced platelet aggregation in human platelet rich plasma assessed as remaining activity at 1000 nM by in-vitro light transmission aggregometry assay
Type: functional
Details: not given
Procedure, shortened: as §1
In the case of CCOC(=O)N1CCN(C(=O)[C@H](CCC(=O)O)NC(=O)c2cc(-c3ccccc3)nc(-c3ccccc3)n2)CC1, the Activity is reported as greater than 30%.
CCOC(=O)N1CCN(C(=O)[C@H](CCC(=O)O)NC(=O)c2cc(NCCC(=O)O)nc(-c3ccccc3)n2)CC1 gave an Activity greater than 30%.
In the case of CCOC(=O)N1CCN(C(=O)[C@H](CCC(=O)O)NC(=O)c2cc(Nc3ccccc3)nc(-c3ccccc3)n2)CC1, the Activity is reported as greater than 30%.
For CCOC(=O)N1CCN(C(=O)[C@H](CCC(=O)O)NC(=O)c2cc(NCc3ccccc3)nc(-c3ccccc3)n2)CC1, the Activity was greater than 30%.

— ChEMBL document CHEMBL3351863, “Optimization of 2-phenyl-pyrimidine-4-carboxamides towards potent, orally bioavailable and selective P2Y(12) antagonists for inhibition of platelet aggregation” (Bioorg Med Chem Lett, 2014)
